# Laboratory results: ChEMBL document CHEMBL3351579, “Structural optimization of a retrograde trafficking inhibitor that protects cells from infections by human polyoma- and papillomaviruses” (Bioorg Med Chem, 2014)
# The source made the active and inactive calls. The rule behind the calls is not given here.
# What was measured:
# [1] = test system: JC polyomavirus; test: Antiviral activity against JC polyomavirus Mad1-SVEdelta infected in SVG-A cells assessed as viral infectivity level pre-incubated for 0.5 hrs with 25 uM compound before viral infection for 72 hrs by flow cytometry relative to DMSO control; format: functional
# [2] = test system: JC polyomavirus; test: Antiviral activity against JC polyomavirus Mad1-SVEdelta infected in SVG-A cells assessed as reduction in viral infectivity pre-incubated for 0.5 hrs with compound before viral infection for 72 hrs by flow cytometry; format: functional, cell-based
# How it was run: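 JCPyV infection of SVG-A cells (1 × 10^5 per well, seeded overnight at 37°C) after 0.5 h pretreatment with compound from 1:2 serial dilutions of a 2500x DMSO stock, final DMSO 0.04%. Virus at MOI 0.25 with compound present for 72 h. Cells fixed in 4% PFA and permeabilized in 1% Triton X-100. Stained with Alexa Fluor-labeled anti-VP1 antibody, infected cells scored by flow cytometry. IC50 from three independent experiments.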
# [3] = test system: Human papillomavirus type 16; test: Antiviral activity against HPV16 pseudovirus expressing HcRed reporter infected in HeLa-M cells assessed as reduction in viral infectivity pre-incubated for 0.5 hrs with compound before viral infection for 72 hrs by flow cytometry; format: functional, organism-based; settings: Human papillomavirus 16, HeLaM
# How it was run: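 HeLa M cells in DMEM with 10% FBS and 10 mM Hepes pH 7.5, pretreated with compound from 1:2 serial dilutions of a 2500x DMSO stock, final DMSO 0.04%. Challenged with HcRed-reporter HPV16 pseudovirus. Cells fixed in 4% PFA and HcRed-positive cells scored by flow cytometry. IC50 from three independent experiments.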
# [4] = test system: JC polyomavirus; test: (§1) Inhibition of retrograde transport of JC polyomavirus Mad1-SVEdelta infected in SVG-A cells assessed as reduction in co-localization of viral capsid protein VP1 and ER protein PDI pre-incubated for 0.5 hrs with compound before viral infection for 1 hr followed by incubation with compound at 0.1 mM for 8 hrs by proximity ligation assay; format: functional, cell-based
# How it was run: (§2)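 SVG-A cells in MEM with 10% FBS were pretreated 0.5 h, then given JCPyV Mad1-SVEΔ at MOI 100 for 1 h at 37°C. After washing, compound (0.05 or 0.1 mM) or vehicle was re-added for 8 h at 37°C. Cells were fixed (4% PFA), permeabilised (0.5% Triton, 0.5 h) and blocked (5% donkey serum), then stained overnight at 4°C with rabbit anti-VP1 (1:1,000) plus mouse anti-PDI (1:100). Read-out: proximity ligation, confocal maximal z-projections.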
# [5] = test system: Human papillomavirus type 16; test: as §1, with “HPV16 pseudovirus expressing HcRed reporter” for “JC polyomavirus Mad1-SVEdelta”, “L1” for “VP1”, “golgi” for “ER”, “TGN46” for “PDI”, “16” for “8”; format: functional, organism-based; settings: Human papillomavirus 16
# [6] = test system: JC polyomavirus; test: Potency index, ratio of IC50 for Retro-2(cycl) to IC50 for test compound against JC polyomavirus Mad1-SVEdelta infected in SVG-A cells assessed as reduction in viral infectivity pre-incubated for 0.5 hrs with compound before viral infection for 72 hrs by flow cytometry; format: functional
# [7] = test system: JC polyomavirus; test: as §1, with “0.05” for “0.1”; format: functional, cell-based; how it was run: as §2
# [8] = test system: Human papillomavirus type 16; test: as §1, with “HPV16 pseudovirus expressing HcRed reporter” for “JC polyomavirus Mad1-SVEdelta”, “L1” for “VP1”, “golgi” for “ER”, “TGN46” for “PDI”, “0.05” for “0.1”, “16” for “8”; format: functional, organism-based; settings: Human papillomavirus 16
Compound,Activity [1] [%],other results
CCc1ccc(C2N(Cc3ccc(F)cc3)C(=O)c3ccccc3N2C)s1 (configuration not stated),60,
CCCN1C(=O)c2ccccc2NC1c1ccc(CC)s1 (racemic),76.4,
Cc1ccc(C2Nc3ccccc3C(=O)N2c2ccccc2)s1 (racemic),57.5,IC50 [2]: 54 µM; IC50 [3]: 160 µM; inhibition [4]: Active; inhibition [5]: Active
CCc1ccc(C2Nc3c(C)cccc3C(=O)N2Cc2ccc(F)cc2)s1 (racemic),44.5,
CCc1ccc(C2Nc3ccc(Cl)cc3C(=O)N2Cc2ccc(F)cc2)s1 (racemic),13.7,
CCc1ccc(C2Nc3ccccc3C(=O)N2Cc2ccccc2OC)s1 (racemic),13.7,
CCc1ccc(C2Nc3ccccc3C(=O)N2Cc2cccc(F)c2)s1 (racemic),14,
CCc1ccc(C2Nc3cc(F)ccc3C(=O)N2Cc2ccc(F)cc2)s1 (racemic),8.82,
CCc1ccc(C2Nc3ccccc3C(=O)N2Cc2cccc3ccccc23)s1 (racemic),14.5,
CCCCNc1ccc2c(c1)C(=O)N(Cc1ccc(F)cc1)C(c1ccc(CC)s1)N2 (configuration not stated),71,
CCc1ccc(C2Nc3ccccc3C(=O)N2Cc2cccc([N+](=O)[O-])c2)s1 (racemic),44.5,
O=C1c2ccccc2NC(c2ccc[nH]2)N1c1ccccc1 (racemic),92.4,
CCc1ccc(C2NC(=O)c3ccccc3N2)s1 (racemic),41.4,
Cc1ccsc1C1Nc2ccccc2C(=O)N1c1ccccc1 (racemic),76.4,
CCc1ccc(C2Nc3ccccc3C(=O)N2[C@H](C)c2ccccc2)s1 (mixture of isomers),52.7,
CCc1ccc(C2Nc3ccccc3C(=O)N2CCc2ccccc2)s1 (racemic),50.4,
O=C1c2ccccc2NC(c2cccs2)N1c1ccccc1 (racemic),81.1,
CCc1ccc(C2Nc3ccccc3C(=O)N2Cc2ccc(OC)cc2OC)s1 (racemic),16.4,
CCc1ccc(C2Nc3cc(Cl)ccc3C(=O)N2Cc2ccc(F)cc2)s1 (racemic),21.3,

Compound,Activity [1] [%],other results
CCc1ccc(C2Nc3ccccc3C(=O)N2Cc2ccc(F)cc2)s1 (racemic),7.62,
CCc1ccc(C2Nc3ccccc3C(=O)N2Cc2cccc(OC)c2)s1 (racemic),27.5,
CCc1ccc(C2Nc3ccccc3C(=O)N2C(C)C)s1 (racemic),69.9,
CCc1ccc(-c2nc3ccccc3c(=O)n2Cc2ccc(F)cc2)s1,63.3,
Cc1ccc(C2Nc3ccccc3C(=O)N2c2ccccc2)o1 (racemic),64.4,
Cc1csc(C2Nc3ccccc3C(=O)N2c2ccccc2)c1 (racemic),55.6,
CCc1ccc(C2Nc3ccc(F)cc3C(=O)N2Cc2ccc(F)cc2)s1 (racemic),4.45,IC50 [2]: 8.1 µM; Ratio IC50 [6]: 6.7; inhibition [7]: Active; IC50 [3]: 24 µM; inhibition [8]: Active
O=C1c2ccccc2NC(c2ccco2)N1c1ccccc1 (racemic),69.9,
CCc1ccc(C2Nc3ccccc3C(=O)N2Cc2ccc([N+](=O)[O-])cc2)s1 (racemic),30.6,
CCc1ccc(C2Nc3ccccc3C(=O)N2[C@@H](C)c2ccccc2)s1 (mixture of isomers),32.4,
O=C1c2ccccc2NC(c2cc3ccccc3s2)N1c1ccccc1 (racemic),95.3,
CCc1ccc(C2Nc3ccccc3C(=O)N2C2CCCCC2)s1 (racemic),45.7,
CCc1ccc(C2Nc3cc(C)ccc3C(=O)N2Cc2ccc(F)cc2)s1 (racemic),67.1,
CCc1ccc(C2Nc3ccc(C)cc3C(=O)N2Cc2ccc(F)cc2)s1 (racemic),8.34,
CCc1ccc(C2Nc3cccc(C)c3C(=O)N2Cc2ccc(F)cc2)s1 (racemic),10.2,
CCc1ccc(C2Nc3ccccc3C(=O)N2Cc2ccccc2)s1 (racemic),13.3,
CCc1ccc(C2Nc3ccccc3C(=O)N2c2ccccc2)s1 (racemic),47.8,
CCc1ccc(C2Nc3ccccc3C(=O)N2Cc2ccc(OC)cc2)s1 (racemic),21.2,
CCCCN1C(=O)c2ccccc2NC1c1ccc(CC)s1 (racemic),42.4,
